{"source": "ChEMBL document CHEMBL4680287", "about": "“Ibrexafungerp: An orally active β-1,3-glucan synthesis inhibitor” (Bioorg Med Chem Lett, 2021)", "key": {"Aspergillus fumigatus [1]": {"test_system": "Aspergillus fumigatus", "assay": "Antifungal activity against Aspergillus fumigatus MF5668 infected in DBA/2N mouse assessed as mouse survival at 3.125 mg/kg, ip bid administered for 7 days starting from 15 to 30 mins post infection and measured up to 21 days relative to control", "type": "functional", "details": "168 h, time 7 day", "method_in_brief": "(§1)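 DBA/2N mice were infected IV with A. fumigatus MF5668 (6.7 x 10^5 CFU/mouse) and treated IP bid for 7 days. Percent survival per dose group was scored at the end of the 21-day survival model and compared with the sham-treated control group.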"}, "Aspergillus fumigatus [2]": {"test_system": "Aspergillus fumigatus", "assay": "Antifungal activity against Aspergillus fumigatus MF5668 infected in ip dosed DBA/2N mouse assessed as 50% mouse survival administered bid administered for 7 days starting from 15 to 30 mins post infection and measured up to 21 days", "details": "168 h"}, "Aspergillus fumigatus [3]": {"test_system": "Aspergillus fumigatus", "assay": "Antifungal activity against Aspergillus fumigatus MF5668 infected in DBA/2N mouse assessed as mouse survival at 12.5 mg/kg, ip bid administered for 7 days starting from 15 to 30 mins post infection and measured up to 21 days relative to control", "type": "functional", "details": "168 h, time 7 day", "method_in_brief": "as §1"}, "Aspergillus fumigatus [4]": {"test_system": "Aspergillus fumigatus", "assay": "Antifungal activity against Aspergillus fumigatus MF5668 infected in ip dosed DBA/2N mouse assessed as 90% mouse survival administered bid administered for 7 days starting from 15 to 30 mins post infection and measured up to 21 days", "type": "functional", "details": "168 h, time 7 day"}, "Candida albicans [5]": {"test_system": "Candida albicans", "assay": "Antifungal activity against Candida albicans MY1055 infected in DBA/2 mouse model of disseminated candidiasis assessed as reduction in fungal burden in kidney by measuring log change in colony forming units at 25 mg/kg, po bid for 7 days by TOKA", "type": "functional", "details": "time 7 day", "method_in_brief": "(§2)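 Murine disseminated candidiasis model (TOKA) in mice challenged with C. albicans MY1055 at 2.44 x 10^4 CFU/mouse. Dosed PO, or IP where stated. Kidneys collected aseptically 7 days after challenge and CFUs/g counted. Change in log CFU/g is relative to sham-treated controls; significance by two-tailed t test. Clearance is the percentage of kidneys below the detection limit.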"}, "Aspergillus fumigatus [6]": {"test_system": "Aspergillus fumigatus", "assay": "Antifungal activity against Aspergillus fumigatus MF5668 infected in DBA/2N mouse assessed as mean survival time at 6.25 mg/kg, ip bid administered for 7 days starting from 15 to 30 mins post infection and measured up to 21 days", "type": "functional", "details": "time 7 day", "method_in_brief": "(§3)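 DBA/2N mice were challenged IV with A. fumigatus MF5668 at 6.7 x 10^5 CFU/mouse, then dosed IP twice daily for 7 days. Survival was followed over a 21-day model, and mean survival time in days was recorded per dose group. A sham-treated control group was run alongside.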"}, "[7]": {"assay": "Dose normalized AUC in po dosed mouse", "type": "ADME, organism-based", "details": "in vivo"}, "Candida albicans [8]": {"test_system": "Candida albicans", "assay": "Antifungal activity against Candida albicans MY1055 infected in DBA/2 mouse model of disseminated candidiasis assessed as reduction in fungal burden in kidney by measuring log change in colony forming units at 12.5 mg/kg, ip bid for 7 days by TOKA", "type": "functional", "details": "time 7 day", "method_in_brief": "as §2"}, "[9]": {"assay": "Inhibition of beta-1,3-glucan synthase in Candida albicans MY1055 microsomal membrane assessed as inhibition of TCA-insoluble material formation using UDP-[3H]-glucose as substrate incubated for 2 hrs in presence of GTP by radioactivity-based assay", "type": "microsomes, Microsome", "method_in_brief": "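GS IC50 measured using Candida albicans MY1055 microsomal membrane fragments as the enzyme source.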"}, "[10]": {"assay": "Clearance in mouse", "type": "ADME, organism-based", "details": "in vivo"}, "[11]": {"assay": "Half life in rat", "type": "ADME", "details": "in vivo"}, "Aspergillus fumigatus [12]": {"test_system": "Aspergillus fumigatus", "assay": "Antifungal activity against Aspergillus fumigatus MF5668 assessed inhibition of fungal growth by measuring morphological changes measured after 24 hrs by microscopy", "type": "functional", "details": "read-out: MEC", "method_in_brief": "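Microdilution per CLSI protocols in RPMI medium. Read-out is the minimum effective concentration (MEC). Run without serum and with 50% human serum.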"}, "[13]": {"assay": "Oral bioavailability in mouse", "type": "ADME, organism-based", "details": "in vivo", "method_in_brief": "(§4)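 Oral bioavailability calculated as oral AUC normalized to the IV dose, divided by the IV AUC.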"}, "[14]": {"assay": "Dose normalized AUC in po dosed rat", "type": "ADME, organism-based", "details": "in vivo"}, "Aspergillus fumigatus [15]": {"test_system": "Aspergillus fumigatus", "assay": "Antifungal activity against Aspergillus fumigatus MF5668 infected in DBA/2N mouse assessed as mean survival time at 3.125 mg/kg, ip bid administered for 7 days starting from 15 to 30 mins post infection and measured up to 21 days", "type": "functional", "details": "time 7 day", "method_in_brief": "as §3"}, "Candida albicans [16]": {"test_system": "Candida albicans", "assay": "Antifungal activity against Candida albicans MY1055 infected in DBA/2 mouse model of disseminated candidiasis assessed as reduction in fungal burden in kidney by measuring log change in colony forming units at 6.25 mg/kg, po bid for 7 days by TOKA", "type": "functional", "details": "time 7 day", "method_in_brief": "as §2"}, "[17]": {"assay": "Oral bioavailability in rat", "type": "ADME, organism-based", "details": "in vivo", "method_in_brief": "as §4"}, "[18]": {"assay": "Half life in mouse", "type": "ADME, organism-based", "details": "in vivo"}, "Candida albicans [19]": {"test_system": "Candida albicans", "assay": "Antifungal activity against Candida albicans MY1055 infected in ip dosed DBA/2 mouse model of disseminated candidiasis assessed as reduction in fungal burden in kidney administered bid for 7 days by TOKA", "type": "functional", "details": "168 h, time 7 day", "method_in_brief": "as §2"}, "Candida albicans [20]": {"test_system": "Candida albicans", "assay": "Antifungal activity against Candida albicans MY1055 assessed as fungal growth inhibition measured after 24 hrs in presence of 50% mouse serum by liquid microdilution method", "type": "functional", "method_in_brief": "(§5)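 Broth microdilution per CLSI protocols in RPMI medium. Read-out is the MIC, the lowest concentration completely inhibiting fungal growth. Run without serum and with added serum.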"}, "Aspergillus fumigatus [21]": {"test_system": "Aspergillus fumigatus", "assay": "Antifungal activity against Aspergillus fumigatus MF5668 infected in DBA/2N mouse assessed as mouse survival at 1.56 mg/kg, ip bid administered for 7 days starting from 15 to 30 mins post infection and measured up to 21 days relative to control", "type": "functional", "details": "168 h, time 7 day", "method_in_brief": "as §1"}, "Candida albicans [22]": {"test_system": "Candida albicans", "assay": "Antifungal activity against Candida albicans MY1055 infected in DBA/2 mouse model of disseminated candidiasis assessed as reduction in fungal burden in kidney by measuring log change in colony forming units at 12.5 mg/kg, po bid for 7 days by TOKA", "type": "functional", "details": "time 7 day", "method_in_brief": "as §2"}, "Aspergillus fumigatus [23]": {"test_system": "Aspergillus fumigatus", "assay": "Antifungal activity against Aspergillus fumigatus MF5668 infected in DBA/2N mouse assessed as mean survival time at 12.5 mg/kg, ip bid administered for 7 days starting from 15 to 30 mins post infection and measured up to 21 days", "type": "functional", "details": "time 7 day", "method_in_brief": "as §3"}, "Aspergillus fumigatus [24]": {"test_system": "Aspergillus fumigatus", "assay": "Antifungal activity against Aspergillus fumigatus MF5668 infected in DBA/2N mouse assessed as mouse survival at 6.25 mg/kg, ip bid administered for 7 days starting from 15 to 30 mins post infection and measured up to 21 days relative to control", "type": "functional", "details": "168 h, time 7 day", "method_in_brief": "as §1"}, "Candida albicans [25]": {"test_system": "Candida albicans", "assay": "Antifungal activity against Candida albicans MY1055 assessed as fungal growth inhibition measured after 24 hrs by liquid microdilution method", "type": "functional", "method_in_brief": "as §5"}, "[26]": {"assay": "Clearance in rat", "type": "ADME", "details": "in vivo"}, "Aspergillus fumigatus [27]": {"test_system": "Aspergillus fumigatus", "assay": "Antifungal activity against Aspergillus fumigatus MF5668 infected in DBA/2N mouse assessed as mean survival time at 1.56 mg/kg, ip bid administered for 7 days starting from 15 to 30 mins post infection and measured up to 21 days", "type": "functional", "details": "time 7 day", "method_in_brief": "as §3"}}}
{"smiles": "CC(C)[C@@H](C)[C@@]1(C)CC[C@]2(C)[C@H]3CC[C@@H]4[C@@]5(COC[C@@]4(C)[C@@H](OCC4(N)CCOCC4)[C@H](n4ncnc4-c4ccncc4)C5)C3=CC[C@@]2(C)[C@@H]1C(=O)O", "values": [{"measurement": "survival at 3.125 mg/kg", "setting": "Aspergillus fumigatus [1]", "result": 10, "unit": "%"}, {"measurement": "ED50", "setting": "Aspergillus fumigatus [2]", "result": 11, "unit": "mg/kg"}, {"measurement": "survival at 12.5 mg/kg", "setting": "Aspergillus fumigatus [3]", "result": 60, "unit": "%"}, {"measurement": "ED90", "setting": "Aspergillus fumigatus [4]", "result": 26, "unit": "mg/kg"}, {"measurement": "Activity", "setting": "Candida albicans [5]", "result": -3.9, "unit": "deltalog10CFU"}, {"measurement": "MST", "setting": "Aspergillus fumigatus [6]", "result": 12.5, "unit": "days"}, {"measurement": "AUC/dose", "setting": "[7]", "result": 0.18, "unit": "µM·kg·h/mg"}, {"measurement": "Activity", "setting": "Candida albicans [8]", "result": -4, "unit": "deltalog10CFU"}, {"measurement": "IC50", "setting": "[9]", "result": 0.002, "unit": "µg/mL"}, {"measurement": "clearance", "setting": "[10]", "result": 18, "unit": "mL/min/kg"}, {"measurement": "half-life", "setting": "[11]", "result": 1.9, "unit": "h"}, {"measurement": "minimal effective concentration", "setting": "Aspergillus fumigatus [12]", "result": "< 0.03", "unit": "µg/mL"}, {"measurement": "bioavailability", "setting": "[13]", "result": 13, "unit": "%"}, {"measurement": "AUC/dose", "setting": "[14]", "result": 0.34, "unit": "µM·kg·h/mg"}, {"measurement": "MST", "setting": "Aspergillus fumigatus [15]", "result": 7.3, "unit": "days"}, {"measurement": "Activity", "setting": "Candida albicans [16]", "result": -1.4, "unit": "deltalog10CFU"}, {"measurement": "bioavailability", "setting": "[17]", "result": 30, "unit": "%"}, {"measurement": "half-life", "setting": "[18]", "result": 2.1, "unit": "h"}, {"measurement": "ED99", "setting": "Candida albicans [19]", "result": 3.8, "unit": "mg/kg"}, {"measurement": "MIC", "setting": "Candida albicans [20]", "result": 0.25, "unit": "µg/mL"}, {"measurement": "survival at 1.56 mg/kg", "setting": "Aspergillus fumigatus [21]", "result": 0, "unit": "%"}, {"measurement": "Activity", "setting": "Candida albicans [22]", "result": -3.1, "unit": "deltalog10CFU"}, {"measurement": "MST", "setting": "Aspergillus fumigatus [23]", "result": 14.6, "unit": "days"}, {"measurement": "survival at 6.25 mg/kg", "setting": "Aspergillus fumigatus [24]", "result": 40, "unit": "%"}, {"measurement": "MIC", "setting": "Candida albicans [25]", "result": "< 0.03", "unit": "µg/mL"}, {"measurement": "clearance", "setting": "[26]", "result": 20, "unit": "mL/min/kg"}, {"measurement": "MST", "setting": "Aspergillus fumigatus [27]", "result": 4.1, "unit": "days"}]}
